For one experiment, the system named is Calf thymus DNA. Briefly: Affinity constant for calf thymus DNA. It counts as nucleic-acid assay. The settings on record: Bos taurus. In a few lines:
(§1)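 Fluorescence competition assay with ethidium dimer at 25 °C in 0.1 M Tris-HCl, 0.1 M NaCl buffer, pH 7.4. Calf thymus DNA (1.6 × 10⁻⁶ M base pairs) was equilibrated with ethidium dimer for 24 h, then measured with varied drug concentrations. Excitation was 540 nm and emission 610 nm. Bound dye per base pair was derived by the Gaugain method. Ka was fitted from computed versus experimental displacement curves.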

Experiment [1] relates to L1210. Briefly: Dose required to inhibit growth of L1210 cells after 24-h exposure to the compound. The settings on record: Mus musculus, L1210, 24 h; read-out: ED50 (the source's name). It counts as functional. The method in brief:
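Exponentially growing L1210 cells were exposed to a range of drug concentrations for 24 h. The dose giving 50% growth inhibition was determined.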

For experiment [2], the system named is L1210. Briefly: Dose required to inhibit the cloning efficacy of L1210 cells to a factor of 0.37 after 24-h exposure to the compound. It counts as functional, Mus musculus. The method in brief:
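Exponentially growing L1210 cells were exposed to a range of drug concentrations for 24 h, then assessed by cloning. The dose reducing cloning efficiency to a factor of 0.37 was determined.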

The species named for experiment [3] is Mus musculus. Description: Maximal tolerated dose against DBA2 mice inoculated with L1210 cells was determined. The experiment is classed as functional.
Experiment [4] is filed under the species Mus musculus. Briefly: Increase in life span, expressed as treated by control was determined in DBA2 mice inoculated with L1210 cells; NS denotes not significant. The experiment is classed as functional, organism-based. In a few lines:
(§2)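 DBA2 mice were inoculated with 10⁵ L1210 cells and treated. Increase in life span was reported as mean survival of treated over control × 100. Significance was assessed by Student's test.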

For experiment [5], the species on record is Mus musculus. Briefly: Optimal dose required against DBA2 mice inoculated with L1210 cells. The experiment is classed as functional. In a few lines: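 DBA2 mice were inoculated with 10⁵ L1210 cells. The optimal dose (mg/kg) was the dose giving the greatest increase in life time of treated mice relative to controls.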
Experiment [6] is filed under the species Mus musculus. Briefly: Increase in life span, expressed as treated by control was determined in DBA2 mice inoculated with L1210 cells. The experiment is classed as functional. In a few lines:
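DBA2 mice inoculated with 10⁵ L1210 leukemia cells and treated with compound. Read-out was increase in life span as T/C × 100, the mean % survival of treated over control animals. Significance was tested by Student's test. Optimal dose in mg/kg was the dose that most extended the life time of treated mice.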

A further experiment deals with Nucleic Acid. Briefly: Affinity constant against calf thymus DNA; NM denotes not measurable due to weak solubility. The experiment is classed as nucleic-acid assay. The settings on record: Bos taurus. The method in brief:
as §1

The species named for experiment [7] is Mus musculus. Briefly: Increase in life span, expressed as treated by control was determined in DBA2 mice inoculated with L1210 cells; NM denotes not measurable due to weak solubility. The experiment is classed as functional, organism-based. In a few lines:
as §2

The record followed here is ChEMBL document CHEMBL1126026, “Synthesis and biological activity of new dimers in the 7H-pyrido[4,3-c] carbazole antitumor series” (1992).

Activity calls are given as the source filed them. No cut-off for these calls is given here. Where only a bound is given, the exact number is not on record here.

In general, MTD refers to the highest dose tested that stayed within the study's limit of toxicity. A word on the T/C: it is the ratio of treated to control. Regarding `COc1ccc2[nH]c3c(C(=O)NCCN4CCC(C5CCN(CCNC(=O)c6cc7ccncc7c7c6[nH]c6ccc(OC)cc67)CC5)CC4)cc4ccncc4c3c2c1`, the Ka with Calf thymus DNA was 2e+08 M⁻¹. Moreover, the EC50 with L1210 [1] turned out to be 11 µM. Further, the ED37 in the experiment with L1210 [2] stood at 30 µM. Moreover, the MTD in the experiment listed under Mus musculus [3] was 10 mg/kg. In addition, in the experiment listed under Mus musculus [4], the T/C entry is “inactive”. In the experiment filed under Mus musculus [5], this compound had an OD of 10 mg/kg.
Compound `COc1ccc2c(c1)c1c3c[n+](C)ccc3ccc1n2CCN1CCC(C2CCN(CCn3c4ccc(OC)cc4c4c5c[n+](C)ccc5ccc43)CC2)CC1.CS(=O)(=O)O.CS(=O)(=O)O.CS(=O)(=O)[O-].CS(=O)(=O)[O-]` gave a Ka in the experiment with Calf thymus DNA of more than 1e+09 M⁻¹. In addition, the EC50 with L1210 [1] was 0.9 µM. Further, in the experiment filed under Mus musculus [3], the MTD worked out at 5 mg/kg. Moreover, the T/C in the experiment filed under Mus musculus [6] worked out at 134%. In the experiment filed under Mus musculus [5], the OD worked out at 5 mg/kg.
As for `COc1ccc2[nH]c3c(C)cc4cc[n+](CCN5CCC(C6CCN(CC[n+]7ccc8cc(C)c9[nH]c%10ccc(OC)cc%10c9c8c7)CC6)CC5)cc4c3c2c1.CS(=O)(=O)O.CS(=O)(=O)O.CS(=O)(=O)[O-].CS(=O)(=O)[O-]`, the Ka in the experiment with Calf thymus DNA came out at 5e+08 M⁻¹. Further, in the experiment on L1210 [1], the EC50 is 0.37 µM. The compound also displayed an ED37 in the experiment on L1210 [2] of 0.1 µM. For the same compound, the maximal tolerated dose (MTD) in the experiment listed under Mus musculus [3] was 11 mg/kg. Also, the T/C in the experiment listed under Mus musculus [6] was 172%. The compound further came in with an OD in the experiment listed under Mus musculus [5] of 7 mg/kg.
Take `COc1ccc2[nH]c3c(CNC(=O)[C@@H](N)CCC(=O)O)cc4cc[n+](CCN5CCC(C6CCN(CC[n+]7ccc8cc(CNC(=O)[C@@H](N)CCC(=O)O)c9[nH]c%10ccc(OC)cc%10c9c8c7)CC6)CC5)cc4c3c2c1.CS(=O)(=O)O.CS(=O)(=O)O.CS(=O)(=O)[O-].CS(=O)(=O)[O-]`: the Ka result with Nucleic Acid is “Not measurable”. The EC50 with L1210 [1] turned out to be 0.46 µM. The same compound came in with an ED37 with L1210 [2] of more than 0.58 µM. The T/C result in the experiment listed under Mus musculus [7] is “Not measurable”.
As for `COc1ccc2[nH]c3ccc4cc[n+](CCN5CCC(C6CCN(CC[n+]7ccc8ccc9[nH]c%10ccc(OC)cc%10c9c8c7)CC6)CC5)cc4c3c2c1.CS(=O)(=O)O.CS(=O)(=O)O.CS(=O)(=O)[O-].CS(=O)(=O)[O-]`, the ED37 with L1210 [2] turned out to be 0.02 µM. The MTD in the experiment listed under Mus musculus [3] was determined as 10 mg/kg. In addition, in the experiment filed under Mus musculus [6], the T/C is recorded as 182%. For the same compound, the OD in the experiment filed under Mus musculus [5] was 10 mg/kg.
`COc1ccc2[nH]c3ccc4cc[n+](CCN5CCC(C6CCN(CC[n+]7ccc8ccc9[nH]c%10ccc(OC)cc%10c9c8c7)CC6)CC5)cc4c3c2c1.[Cl-].[Cl-]` [DITERCALINIUM CHLORIDE]: in the experiment on L1210 [1], the EC50 worked out at 0.19 µM. Further, the ED37 in the experiment on L1210 [2] worked out at 0.024 µM. The compound further registered an MTD in the experiment filed under Mus musculus [3] of 10 mg/kg. For the same compound, the T/C in the experiment filed under Mus musculus [6] is listed as 182%. Further, in the experiment listed under Mus musculus [5], the OD was found to be 10 mg/kg.
Compound `COc1ccc2[nH]c3ccc4cc[n+](CCN5CCC(C6CCN(CC[n+]7ccc8ccc9[nH]c%10ccc(OC)cc%10c9c8c7)CC6)CC5)cc4c3c2c1` registered a Ka in the experiment with Calf thymus DNA of 1e+07 M⁻¹.
Take `COc1ccc2c(c1)c1c3cnccc3ccc1n2CCN1CCC(C2CCN(CCn3c4ccc(OC)cc4c4c5cnccc5ccc43)CC2)CC1.CS(=O)(=O)O.CS(=O)(=O)O`: the Ka with Calf thymus DNA turned out to be 1e+07 M⁻¹. Also, in the experiment on L1210 [1], the EC50 is 0.6 µM. In addition, the MTD in the experiment filed under Mus musculus [3] was 10 mg/kg. Besides, the T/C entry in the experiment filed under Mus musculus [4] is “inactive”. For the same compound, the OD in the experiment listed under Mus musculus [5] was 10 mg/kg.
In the experiment on Calf thymus DNA, `COc1ccc2[nH]c3c(CNC(=O)[C@]4(O)O[C@H](CO)[C@H](O)[C@H]4O)cc4cc[n+](CCN5CCC(C6CCN(CC[n+]7ccc8cc(CNC(=O)[C@]9(O)O[C@H](CO)[C@H](O)[C@H]9O)c9[nH]c%10ccc(OC)cc%10c9c8c7)CC6)CC5)cc4c3c2c1` yielded a Ka of 3e+06 M⁻¹. In addition, in the experiment on L1210 [1], the EC50 came out at 2.15 µM.
The compound `COc1ccc2[nH]c3c(CN)cc4cc[n+](CCN5CCC(C6CCN(CC[n+]7ccc8cc(CN)c9[nH]c%10ccc(OC)cc%10c9c8c7)CC6)CC5)cc4c3c2c1.CS(=O)(=O)O.CS(=O)(=O)O.CS(=O)(=O)[O-].CS(=O)(=O)[O-]` came in with a Ka in the experiment with Calf thymus DNA of 2e+07 M⁻¹. Besides, the EC50 in the experiment with L1210 [1] was 0.057 µM. In addition, in the experiment on L1210 [2], the ED37 came out at 0.066 µM. The same compound displayed an MTD in the experiment listed under Mus musculus [3] of 20 mg/kg. Further, in the experiment listed under Mus musculus [4], the T/C entry is “inactive”. This compound also returned an OD in the experiment filed under Mus musculus [5] of 10 mg/kg.
With `COc1ccc2c(c1)c1c3c(ccc1n2C)CCN(CCN1CCC(C2CCN(CCN4CCc5ccc6c(c5C4)c4cc(OC)ccc4n6C)CC2)CC1)C3.CS(=O)(=O)O.CS(=O)(=O)O`, the Ka with Calf thymus DNA stood at 4e+07 M⁻¹. The EC50 with L1210 [1] is 0.66 µM. The same compound yielded an ED37 in the experiment on L1210 [2] of 0.6 µM. In the experiment listed under Mus musculus [3], this compound yielded a maximum tolerated dose (MTD) of 10 mg/kg. Also, the T/C entry in the experiment filed under Mus musculus [4] is “inactive”. In the experiment filed under Mus musculus [5], the OD came out at 10 mg/kg.
Consider `COc1ccc2[nH]c3c(C(=O)O)cc4cc[n+](CCN5CCC(C6CCN(CC[n+]7ccc8cc(C(=O)O)c9[nH]c%10ccc(OC)cc%10c9c8c7)CC6)CC5)cc4c3c2c1.CS(=O)(=O)O.CS(=O)(=O)O.CS(=O)(=O)[O-].CS(=O)(=O)[O-]`, for which, in the experiment on Calf thymus DNA, the Ka turned out to be 250000 M⁻¹. For the same compound, in the experiment on L1210 [1], the EC50 was more than 0.8 µM. This compound displayed an ED37 in the experiment on L1210 [2] of more than 0.8 µM. The T/C entry in the experiment filed under Mus musculus [7] is recorded as “Not measurable”.
